Source: ChEMBL document CHEMBL2346629, “Discovery and characterization of novel allosteric FAK inhibitors” (Eur J Med Chem, 2013)

Legend:
[1] = tested on: Proto-oncogene tyrosine-protein kinase receptor Ret (Homo sapiens), P07949 [V804M]; experiment: Inhibition of RET V804M mutant (unknown origin) using [gamma-33P]ATP assessed as residual activity at 3 uM
[2] = tested on: Platelet-derived growth factor receptor alpha (Homo sapiens), P16234 [V561D]; experiment: Inhibition of PDGFRa V561D mutant (unknown origin) using [gamma-33P]ATP assessed as residual activity at 3 uM
[3] = target: PAS domain-containing serine/threonine-protein kinase (Homo sapiens) (UniProt Q96RG2); experiment: Inhibition of PASK (unknown origin) using [gamma-33P]ATP assessed as residual activity at 3 uM
[4] = target: Serine/threonine-protein kinase PAK 6 (Homo sapiens) (UniProt Q9NQU5); experiment: Inhibition of PAK6 (unknown origin) using [gamma-33P]ATP assessed as residual activity at 3 uM
[5] = target: Misshapen-like kinase 1 (Homo sapiens) (UniProt Q8N4C8); experiment: Inhibition of MINK (unknown origin) using [gamma-33P]ATP assessed as residual activity at 3 uM
In short: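 Contract radiometric panel screen of 288 kinases (261 wild-type, 27 mutant). Inhibition was read by [gamma-33P]ATP radioactivity incorporation.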

[6] = target: Casein kinase I isoform gamma-2 (Homo sapiens) (UniProt P78368); experiment: Inhibition of CK1g2 (unknown origin) using [gamma-33P]ATP assessed as residual activity at 3 uM
In short: (§1)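 Reaction Biology HotSpot radiometric profiling panel of 288 kinases (261 wild-type, 27 mutant). Kinase activity was read out by incorporation of [γ-33P]ATP.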

[7] = target: Casein kinase I isoform gamma-1 (Homo sapiens) (UniProt Q9HCP0); experiment: Inhibition of CK1g1(unknown origin) using [gamma-33P]ATP assessed as residual activity at 3 uM; in short: as §1
[8] = target: CDK3/cyclin E (Homo sapiens) (UniProt P24864+O96020+Q00526); experiment: Inhibition of CDK3/cyclinE (unknown origin) using [gamma-33P]ATP assessed as residual activity at 3 uM; type: protein-complex assay
In short: (§2)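 Radiometric profiling across 288 kinases (261 wild-type, 27 mutant), run as an outsourced service. Inhibition read out as [gamma-33P]ATP incorporation into substrate.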

[9] = target: Cyclin-dependent kinase 1/cyclin B1 (Homo sapiens) (UniProt P06493+P14635); experiment: Inhibition of CDK1/cyclinB (unknown origin) using [gamma-33P]ATP assessed as residual activity at 3 uM; type: protein-complex assay; in short: as §2
[10] = target: Calcium/calmodulin-dependent protein kinase type II subunit delta (Homo sapiens) (UniProt Q13557); experiment: Inhibition of CAMK2d (unknown origin) using [gamma-33P]ATP assessed as residual activity at 3 uM; in short: as §2
[11] = target: Serine/threonine-protein kinase B-raf (Homo sapiens) (UniProt P15056); experiment: Inhibition of BRAF (unknown origin) using [gamma-33P]ATP assessed as residual activity at 3 uM; in short: as §2
[12] = tested on: Tyrosine-protein kinase BTK (Homo sapiens), Q06187 [E41K]; experiment: Inhibition of BTK E41K mutant (unknown origin) using [gamma-33P]ATP assessed as residual activity at 3 uM; in short: as §2
[13] = target: Vascular endothelial growth factor receptor 2 (Homo sapiens) (UniProt P35968); experiment: Inhibition of KDR (unknown origin) using [gamma-33P]ATP assessed as residual activity at 3 uM
In short: (§3)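 Radiometric kinase profiling service covering 288 kinases (261 wild-type, 27 mutant). Inhibition was read as incorporation from [γ-³³P]ATP.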

[14] = target: Tyrosine-protein kinase ITK/TSK (Homo sapiens) (UniProt Q08881); experiment: Inhibition of ITK (unknown origin) using [gamma-33P]ATP assessed as residual activity at 3 uM; in short: as §3
[15] = target: Serine/threonine-protein kinase A-Raf (Homo sapiens) (UniProt P10398); experiment: Inhibition of ARAF (unknown origin) using [gamma-33P]ATP assessed as residual activity at 3 uM; in short: as §2
[16] = tested on: Tyrosine-protein kinase ABL1 (Homo sapiens), P00519 [H396P]; experiment: Inhibition of ABL1 H396P mutant (unknown origin) using [gamma-33P]ATP assessed as residual activity at 3 uM; in short: as §2
[17] = target: Tyrosine-protein kinase Yes (Homo sapiens, UniProt P07947); experiment: Inhibition of YES (unknown origin) using [gamma-33P]ATP assessed as residual activity at 3 uM
[18] = target: Dual specificity protein kinase TTK (Homo sapiens) (UniProt P33981); experiment: Inhibition of TTK (unknown origin) using [gamma-33P]ATP assessed as residual activity at 3 uM
[19] = target: NT-3 growth factor receptor (Homo sapiens) (UniProt Q16288); experiment: Inhibition of TRKC (unknown origin) using [gamma-33P]ATP assessed as residual activity at 3 uM
[20] = target: Serine/threonine-protein kinase 33 (Homo sapiens) (UniProt Q9BYT3); experiment: Inhibition of STK33 (unknown origin) using [gamma-33P]ATP assessed as residual activity at 3 uM
[21] = target: Ribosomal protein S6 kinase alpha-3 (Homo sapiens) (UniProt P51812); experiment: Inhibition of RSK2 (unknown origin) using [gamma-33P]ATP assessed as residual activity at 3 uM
[22] = target: Tyrosine-protein kinase HCK (Homo sapiens) (UniProt P08631); experiment: Inhibition of HCK (unknown origin) using [gamma-33P]ATP assessed as residual activity at 3 uM; in short: as §3
[23] = target: Glycogen synthase kinase-3 alpha (Homo sapiens) (UniProt P49840); experiment: Inhibition of GSK3a (unknown origin) using [gamma-33P]ATP assessed as residual activity at 3 uM; in short: as §3
[24] = target: Fibroblast growth factor receptor 4 (Homo sapiens) (UniProt P22455); experiment: Inhibition of FGFR4 (unknown origin) using [gamma-33P]ATP assessed as residual activity at 3 uM; in short: as §1
[25] = target: Mitogen-activated protein kinase 1 (Homo sapiens) (UniProt P28482); experiment: Inhibition of ERK2 (unknown origin) using [gamma-33P]ATP assessed as residual activity at 3 uM; in short: as §1
[26] = target: Protein kinase C iota type (Homo sapiens) (UniProt P41743); experiment: Inhibition of PKCiota (unknown origin) using [gamma-33P]ATP assessed as residual activity at 3 uM
[27] = target: Protein kinase C alpha type (Homo sapiens) (UniProt P17252); experiment: Inhibition of PKCa (unknown origin) using [gamma-33P]ATP assessed as residual activity at 3 uM
[28] = target: Eukaryotic elongation factor 2 kinase (Homo sapiens) (UniProt O00418); experiment: Inhibition of EEF2K (unknown origin) using [gamma-33P]ATP assessed as residual activity at 3 uM; in short: as §1
[29] = target: Dual specificity tyrosine-phosphorylation-regulated kinase 3 (Homo sapiens) (UniProt O43781); experiment: Inhibition of DYRK3 (unknown origin) using [gamma-33P]ATP assessed as residual activity at 3 uM; in short: as §1
[30] = target: Dual specificity tyrosine-phosphorylation-regulated kinase 1B (Homo sapiens) (UniProt Q9Y463); experiment: Inhibition of DYRK1B (unknown origin) using [gamma-33P]ATP assessed as residual activity at 3 uM; in short: as §1
[31] = target: Discoidin domain-containing receptor 2 (Homo sapiens) (UniProt Q16832); experiment: Inhibition of DDR2 (unknown origin) using [gamma-33P]ATP assessed as residual activity at 3 uM; in short: as §1

Sequence of NT-3 growth factor receptor (Homo sapiens) (Q16288 whole entry, looked up): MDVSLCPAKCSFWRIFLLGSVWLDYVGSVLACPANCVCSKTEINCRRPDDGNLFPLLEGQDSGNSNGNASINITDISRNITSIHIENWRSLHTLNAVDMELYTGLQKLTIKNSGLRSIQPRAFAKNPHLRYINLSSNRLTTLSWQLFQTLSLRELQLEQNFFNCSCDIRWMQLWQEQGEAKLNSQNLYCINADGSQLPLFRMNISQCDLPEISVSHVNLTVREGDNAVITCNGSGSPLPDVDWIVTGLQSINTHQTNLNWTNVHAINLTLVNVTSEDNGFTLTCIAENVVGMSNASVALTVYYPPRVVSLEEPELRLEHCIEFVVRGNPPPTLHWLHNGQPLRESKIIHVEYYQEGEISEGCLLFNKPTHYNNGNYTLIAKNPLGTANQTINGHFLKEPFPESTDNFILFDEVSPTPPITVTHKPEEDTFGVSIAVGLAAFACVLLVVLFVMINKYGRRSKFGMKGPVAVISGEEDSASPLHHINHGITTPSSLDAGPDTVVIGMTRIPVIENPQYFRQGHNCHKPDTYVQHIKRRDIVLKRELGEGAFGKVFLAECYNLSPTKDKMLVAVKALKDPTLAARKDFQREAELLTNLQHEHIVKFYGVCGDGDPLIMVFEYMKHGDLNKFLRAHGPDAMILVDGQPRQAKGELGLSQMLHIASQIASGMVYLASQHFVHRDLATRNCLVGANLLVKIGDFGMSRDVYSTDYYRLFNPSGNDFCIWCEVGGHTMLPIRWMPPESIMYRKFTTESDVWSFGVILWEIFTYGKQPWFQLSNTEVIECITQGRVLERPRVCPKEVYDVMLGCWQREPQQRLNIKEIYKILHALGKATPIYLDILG
Sequence of Cyclin-dependent kinase 1/cyclin B1 (Homo sapiens) (P06493 whole entry, looked up): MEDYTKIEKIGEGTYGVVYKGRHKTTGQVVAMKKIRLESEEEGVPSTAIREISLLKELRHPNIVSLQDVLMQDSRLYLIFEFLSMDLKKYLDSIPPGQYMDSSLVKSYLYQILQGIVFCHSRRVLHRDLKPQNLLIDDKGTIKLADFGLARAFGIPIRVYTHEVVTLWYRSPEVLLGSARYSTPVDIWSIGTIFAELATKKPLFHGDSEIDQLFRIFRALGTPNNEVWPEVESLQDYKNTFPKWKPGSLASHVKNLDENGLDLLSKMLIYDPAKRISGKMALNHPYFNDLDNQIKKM
Sequence of Cyclin-dependent kinase 1/cyclin B1 (Homo sapiens) (P14635 whole entry, looked up): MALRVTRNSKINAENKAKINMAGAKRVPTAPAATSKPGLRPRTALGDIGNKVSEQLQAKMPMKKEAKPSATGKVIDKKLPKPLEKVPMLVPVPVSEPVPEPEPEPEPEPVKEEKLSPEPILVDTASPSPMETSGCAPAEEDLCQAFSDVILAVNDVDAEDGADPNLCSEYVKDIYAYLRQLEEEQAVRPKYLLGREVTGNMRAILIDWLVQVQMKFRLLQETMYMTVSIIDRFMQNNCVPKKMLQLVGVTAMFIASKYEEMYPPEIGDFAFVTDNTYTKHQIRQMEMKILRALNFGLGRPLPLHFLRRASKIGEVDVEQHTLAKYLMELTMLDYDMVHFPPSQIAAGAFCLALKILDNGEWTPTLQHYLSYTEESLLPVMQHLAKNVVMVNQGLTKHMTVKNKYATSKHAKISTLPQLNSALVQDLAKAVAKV
Sequence of Calcium/calmodulin-dependent protein kinase type II subunit delta (Homo sapiens) (Q13557 whole entry): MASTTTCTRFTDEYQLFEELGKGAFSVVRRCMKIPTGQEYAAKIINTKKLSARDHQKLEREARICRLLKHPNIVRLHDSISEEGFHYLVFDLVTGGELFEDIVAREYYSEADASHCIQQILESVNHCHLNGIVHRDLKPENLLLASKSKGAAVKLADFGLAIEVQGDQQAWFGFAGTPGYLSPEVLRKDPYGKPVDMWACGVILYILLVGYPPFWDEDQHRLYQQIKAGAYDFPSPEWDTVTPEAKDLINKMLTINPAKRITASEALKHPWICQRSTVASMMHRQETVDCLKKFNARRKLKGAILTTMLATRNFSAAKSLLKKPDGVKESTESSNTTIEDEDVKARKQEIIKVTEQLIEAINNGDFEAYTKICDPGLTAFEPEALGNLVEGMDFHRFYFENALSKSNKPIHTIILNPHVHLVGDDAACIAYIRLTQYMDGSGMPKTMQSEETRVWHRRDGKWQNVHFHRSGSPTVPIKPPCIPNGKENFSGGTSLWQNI
Sequence of Fibroblast growth factor receptor 4 (Homo sapiens) (P22455 22-802 limits assumed): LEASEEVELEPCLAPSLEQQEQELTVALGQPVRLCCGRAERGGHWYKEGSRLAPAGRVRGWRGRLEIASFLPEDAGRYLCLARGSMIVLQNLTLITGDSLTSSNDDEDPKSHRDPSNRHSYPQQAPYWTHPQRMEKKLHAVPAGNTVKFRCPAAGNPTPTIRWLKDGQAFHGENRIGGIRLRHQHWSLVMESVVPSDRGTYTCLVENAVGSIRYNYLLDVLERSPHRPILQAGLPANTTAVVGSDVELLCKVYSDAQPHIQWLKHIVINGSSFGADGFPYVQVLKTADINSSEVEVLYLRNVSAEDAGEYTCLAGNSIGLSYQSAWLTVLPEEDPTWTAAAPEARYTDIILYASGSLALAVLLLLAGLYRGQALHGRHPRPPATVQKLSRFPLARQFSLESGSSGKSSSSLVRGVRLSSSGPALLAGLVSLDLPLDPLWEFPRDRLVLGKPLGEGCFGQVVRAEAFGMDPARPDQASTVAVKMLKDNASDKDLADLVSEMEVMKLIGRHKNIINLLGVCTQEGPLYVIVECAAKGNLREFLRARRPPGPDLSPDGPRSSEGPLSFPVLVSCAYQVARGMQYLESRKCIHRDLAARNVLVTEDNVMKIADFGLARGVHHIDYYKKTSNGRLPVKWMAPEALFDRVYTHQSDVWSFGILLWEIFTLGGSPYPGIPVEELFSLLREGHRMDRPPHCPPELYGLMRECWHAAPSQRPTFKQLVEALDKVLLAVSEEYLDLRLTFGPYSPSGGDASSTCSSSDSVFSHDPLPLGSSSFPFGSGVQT
Sequence of Dual specificity protein kinase TTK (Homo sapiens) (P33981 whole entry): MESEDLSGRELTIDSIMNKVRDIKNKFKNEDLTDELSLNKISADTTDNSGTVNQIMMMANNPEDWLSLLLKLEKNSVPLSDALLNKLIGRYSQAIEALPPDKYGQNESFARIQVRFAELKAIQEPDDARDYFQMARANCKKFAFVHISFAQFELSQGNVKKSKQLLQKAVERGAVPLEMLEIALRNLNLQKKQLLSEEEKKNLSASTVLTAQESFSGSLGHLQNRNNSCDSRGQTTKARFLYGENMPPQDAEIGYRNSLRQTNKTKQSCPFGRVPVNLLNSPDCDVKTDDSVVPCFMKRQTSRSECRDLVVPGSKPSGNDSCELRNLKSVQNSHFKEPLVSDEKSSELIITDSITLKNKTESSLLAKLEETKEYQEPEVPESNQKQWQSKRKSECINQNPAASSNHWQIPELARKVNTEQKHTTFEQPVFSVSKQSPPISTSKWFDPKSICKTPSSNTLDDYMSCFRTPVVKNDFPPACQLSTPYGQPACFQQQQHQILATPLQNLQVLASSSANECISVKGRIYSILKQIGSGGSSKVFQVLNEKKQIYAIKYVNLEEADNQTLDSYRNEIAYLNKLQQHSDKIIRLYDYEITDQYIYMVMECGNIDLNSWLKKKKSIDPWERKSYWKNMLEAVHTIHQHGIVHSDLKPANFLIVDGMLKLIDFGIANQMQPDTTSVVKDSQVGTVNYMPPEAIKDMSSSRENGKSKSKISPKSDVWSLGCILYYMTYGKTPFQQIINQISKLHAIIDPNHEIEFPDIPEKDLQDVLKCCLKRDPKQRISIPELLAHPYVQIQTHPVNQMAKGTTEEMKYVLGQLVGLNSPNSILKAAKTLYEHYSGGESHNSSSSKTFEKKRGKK
Sequence of Casein kinase I isoform gamma-1 (Homo sapiens) (Q9HCP0 whole entry, looked up, canonical isoform): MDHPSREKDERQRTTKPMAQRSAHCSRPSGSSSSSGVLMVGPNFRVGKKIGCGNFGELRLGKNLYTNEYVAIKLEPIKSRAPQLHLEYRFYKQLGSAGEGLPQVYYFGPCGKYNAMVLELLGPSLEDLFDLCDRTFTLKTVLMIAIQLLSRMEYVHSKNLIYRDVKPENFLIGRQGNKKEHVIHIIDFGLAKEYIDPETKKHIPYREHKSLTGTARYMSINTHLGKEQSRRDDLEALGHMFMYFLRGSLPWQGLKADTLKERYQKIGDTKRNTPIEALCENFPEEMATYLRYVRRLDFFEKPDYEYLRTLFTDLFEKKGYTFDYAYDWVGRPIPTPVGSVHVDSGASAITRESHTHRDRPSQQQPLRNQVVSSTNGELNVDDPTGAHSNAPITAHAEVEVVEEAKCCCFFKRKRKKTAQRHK
Sequence of Serine/threonine-protein kinase 33 (Homo sapiens) (Q9BYT3 whole entry, looked up): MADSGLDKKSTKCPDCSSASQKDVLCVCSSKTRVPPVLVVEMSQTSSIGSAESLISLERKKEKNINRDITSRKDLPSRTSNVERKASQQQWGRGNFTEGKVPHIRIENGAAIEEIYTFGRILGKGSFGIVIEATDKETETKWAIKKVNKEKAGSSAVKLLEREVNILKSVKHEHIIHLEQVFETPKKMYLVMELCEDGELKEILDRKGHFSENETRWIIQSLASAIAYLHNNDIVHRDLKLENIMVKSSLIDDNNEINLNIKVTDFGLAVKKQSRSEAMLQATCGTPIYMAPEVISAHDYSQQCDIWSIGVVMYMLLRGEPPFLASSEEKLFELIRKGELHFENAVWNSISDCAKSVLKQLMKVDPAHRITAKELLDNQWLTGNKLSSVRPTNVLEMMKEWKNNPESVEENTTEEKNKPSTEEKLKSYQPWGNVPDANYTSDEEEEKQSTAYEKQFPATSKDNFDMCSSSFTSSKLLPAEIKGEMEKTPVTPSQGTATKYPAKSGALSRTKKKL
Sequence of Mitogen-activated protein kinase 1 (Homo sapiens) (P28482 whole entry): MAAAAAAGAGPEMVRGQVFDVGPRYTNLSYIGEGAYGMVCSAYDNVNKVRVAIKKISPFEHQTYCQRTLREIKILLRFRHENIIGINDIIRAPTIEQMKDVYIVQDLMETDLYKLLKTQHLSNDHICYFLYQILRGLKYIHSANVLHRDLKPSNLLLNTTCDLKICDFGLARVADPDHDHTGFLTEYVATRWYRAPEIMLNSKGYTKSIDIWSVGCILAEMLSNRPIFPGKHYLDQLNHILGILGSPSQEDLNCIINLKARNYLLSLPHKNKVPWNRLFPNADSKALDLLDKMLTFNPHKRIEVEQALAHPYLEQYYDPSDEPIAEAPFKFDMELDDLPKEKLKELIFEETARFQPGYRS

- Activity [1]: 91%
- Activity [2]: 81%
- Activity [3]: 95%
- Activity [4]: 97%
- Activity [5]: 55%
- Activity [6]: 101%
- Activity [7]: 94%
- Activity [8]: 96%
- Activity [9]: 83%
- Activity [10]: 95%
- Activity [11]: 98%
- Activity [12]: 100%
- Activity [13]: 86%
- Activity [14]: 88%
- Activity [15]: 100%
- Activity [16]: 71%
- Activity [17]: 29%
- Activity [18]: 74%
- Activity [19]: 95%
- Activity [20]: 94%
- Activity [21]: 84%
- Activity [22]: 74%
- Activity [23]: 81%
- Activity [24]: 87%
- Activity [25]: 93%
- Activity [26]: 95%
- Activity [27]: 86%
- Activity [28]: 104%
- Activity [29]: 100%
- Activity [30]: 98%
- Activity [31]: 96%
SMILES: CCc1ccc(-c2ccc3c(c2)-c2[nH]ncc2S(=O)(=O)N3C)cc1
